Reference: ChEMBL document CHEMBL4145662, “Novel Nonsteroidal Progesterone Receptor (PR) Antagonists with a Phenanthridinone Skeleton” (ACS Med Chem Lett, 2018)
Calls of active or inactive are those of the source. The rule behind the calls is not given here.

Tests used:
[1] = molecular target: T1, Nuclear receptor ROR-gamma (Homo sapiens) (UniProt P51449); experiment: Antagonist activity at human RORgamma1 expressed in HEK293 cells at 20 uM after 24 hrs by luciferase reporter gene assay; assay type: cell-based
T1 sequence (whole entry): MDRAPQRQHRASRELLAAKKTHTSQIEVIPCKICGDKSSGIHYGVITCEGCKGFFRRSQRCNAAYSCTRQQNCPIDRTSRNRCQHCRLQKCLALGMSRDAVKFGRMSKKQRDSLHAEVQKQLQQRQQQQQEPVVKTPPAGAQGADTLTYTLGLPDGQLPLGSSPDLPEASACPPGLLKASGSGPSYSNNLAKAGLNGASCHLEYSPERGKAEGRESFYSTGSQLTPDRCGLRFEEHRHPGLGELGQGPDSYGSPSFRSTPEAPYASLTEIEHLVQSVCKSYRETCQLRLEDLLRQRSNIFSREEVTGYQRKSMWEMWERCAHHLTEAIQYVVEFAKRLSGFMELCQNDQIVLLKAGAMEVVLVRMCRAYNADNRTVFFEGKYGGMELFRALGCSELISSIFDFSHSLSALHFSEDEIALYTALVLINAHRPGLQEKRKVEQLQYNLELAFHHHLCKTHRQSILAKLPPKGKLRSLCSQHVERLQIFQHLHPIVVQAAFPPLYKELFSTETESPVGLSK
Procedure, shortened: (§1)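 Inverse agonism at RORα, RORβ or RORγ measured by reporter gene assay.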

[2] = molecular target: T2, Oxysterols receptor LXR-beta (Homo sapiens) (UniProt P55055); experiment: Antagonist activity at human GAL4N-fused LXRbeta LBD expressed in HEK293 cells assessed as reduction in T0901317-induced transactivation activity at 20 uM after 24 hrs by luciferase reporter gene assay; assay type: cell-based
T2 sequence (whole entry): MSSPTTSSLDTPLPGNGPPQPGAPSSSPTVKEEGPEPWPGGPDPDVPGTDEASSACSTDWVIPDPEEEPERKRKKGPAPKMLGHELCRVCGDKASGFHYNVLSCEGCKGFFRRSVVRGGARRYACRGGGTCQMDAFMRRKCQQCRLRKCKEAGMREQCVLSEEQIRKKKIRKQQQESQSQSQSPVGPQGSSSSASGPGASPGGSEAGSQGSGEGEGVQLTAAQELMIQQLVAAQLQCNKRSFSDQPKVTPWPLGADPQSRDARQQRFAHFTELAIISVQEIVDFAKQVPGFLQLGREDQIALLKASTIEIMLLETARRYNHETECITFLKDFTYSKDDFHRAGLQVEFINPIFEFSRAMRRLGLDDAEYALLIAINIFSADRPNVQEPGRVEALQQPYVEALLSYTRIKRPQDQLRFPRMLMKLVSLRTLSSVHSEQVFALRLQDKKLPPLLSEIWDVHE

[3] = molecular target: T3, Nuclear receptor ROR-gamma (Homo sapiens, UniProt P51449); experiment: Antagonist activity at human RORgamma1 expressed in HEK293 cells after 24 hrs by luciferase reporter gene assay; assay type: cell-based; procedure, shortened: as §1
T3 sequence (P51449 whole entry): T1 sequence (whole entry)

[4] = Apparent permeability across apical to basolateral side in human Caco2 cells at 10 uM; assay type: ADME, cell-based; settings: caco-2, 10 µM
[5] = Stability in human liver microsomes at 0.1 uM by LC-MS/MS analysis; assay type: ADME, microsome

| Activity [1] | Activity [2] | IC50 [3] [µM] | Papp [4] | Stability [5] | SMILES |
| --- | --- | --- | --- | --- | --- |
| inactive | – | – | – | – | Cc1cc(C(O)(C(F)(F)F)C(F)(F)F)cc2c3ccc(F)cc3c(=O)n(C)c12 |
| inactive | inactive | – | – | – | Cc1cc(C(O)(C(F)(F)F)C(F)(F)F)cc2c1[nH]c(=O)c1cc(F)ccc12 |
| – | – | > 20 | Permeable | Stable | Cc1cc(C(O)(C(F)(F)F)C(F)(F)F)cc2c1[nH]c(=O)c1ccccc12 |
